Measurements taken from ChEMBL document CHEMBL1126638, “Intracellular delivery of bioactive AZT nucleotides by aryl phosphate derivatives of AZT” (J Med Chem, 1993).

Tested on: CCRF-CEM
Test: Antiviral activity in HIV-2 infected CEM cells which are deficient in Thymidine Kinase
Assay type: functional, cell-based
Details: Homo sapiens
Summary of the method: (§1)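 Cells at 5 × 10^5/mL infected with HIV-1 (III_B, stocks from infected MT-4 supernatants) or HIV-2 (ROD) at 100 CCID50 per mL, then mixed with compound dilutions. Giant cell formation recorded microscopically at day 4 (CEM). Viable MT-4 cells counted by trypan blue at day 5. EC50 is the concentration giving 50% protection against viral cytopathicity. Mean of two to four independent experiments.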

SMILES | EC50
CCCCCc1ccc(OP(=O)(NC(C)C(=O)OC)OCC2OC(n3cc(C)c(=O)[nH]c3=O)CC2N=[N+]=[N-])cc1 (centres undefined) | 8000 nM
COC(=O)C(Cc1ccccc1)NP(=O)(OCC1OC(n2cc(C)c(=O)[nH]c2=O)CC1N=[N+]=[N-])Oc1ccccc1 (centres undefined) | 10000 nM
CCc1ccc(OP(=O)(NC(C)C(=O)OC)OCC2OC(n3cc(C)c(=O)[nH]c3=O)CC2N=[N+]=[N-])cc1 (centres undefined) | 8700 nM
COC(=O)C(C)NP(=O)(OCC1OC(n2cc(C)c(=O)[nH]c2=O)CC1N=[N+]=[N-])Oc1ccc(OC)cc1 (centres undefined) | 9000 nM
COC(=O)[C@H](C)NP(=O)(OC[C@H]1O[C@@H](n2cc(C)c(=O)[nH]c2=O)C[C@@H]1N=[N+]=[N-])Oc1ccccc1 (some centres undefined) | 12000 nM
COC(=O)C(NP(=O)(OCC1OC(n2cc(C)c(=O)[nH]c2=O)CC1N=[N+]=[N-])Oc1ccccc1)C(C)C (centres undefined) | 13000 nM

Tested on: CCRF-CEM
Test: Anti HIV-1 activity in human lymphocyte CEM/0 cell line
Assay type: functional, cell-based
Details: not given
Summary of the method: as §1

SMILES | EC50
CCCCCc1ccc(OP(=O)(NC(C)C(=O)OC)OCC2OC(n3cc(C)c(=O)[nH]c3=O)CC2N=[N+]=[N-])cc1 (centres undefined) | 51 nM
COC(=O)C(Cc1ccccc1)NP(=O)(OCC1OC(n2cc(C)c(=O)[nH]c2=O)CC1N=[N+]=[N-])Oc1ccccc1 (centres undefined) | 97 nM
CCc1ccc(OP(=O)(NC(C)C(=O)OC)OCC2OC(n3cc(C)c(=O)[nH]c3=O)CC2N=[N+]=[N-])cc1 (centres undefined) | 48 nM
COC(=O)C(C)NP(=O)(OCC1OC(n2cc(C)c(=O)[nH]c2=O)CC1N=[N+]=[N-])Oc1ccc(OC)cc1 (centres undefined) | 57 nM
COC(=O)[C@H](C)NP(=O)(OC[C@H]1O[C@@H](n2cc(C)c(=O)[nH]c2=O)C[C@@H]1N=[N+]=[N-])Oc1ccccc1 (some centres undefined) | 55 nM
COC(=O)C(NP(=O)(OCC1OC(n2cc(C)c(=O)[nH]c2=O)CC1N=[N+]=[N-])Oc1ccccc1)C(C)C (centres undefined) | 140 nM

Tested on: CCRF-CEM
Test: Anti HIV-2 activity in human lymphocyte CEM/0 cell line
Assay type: functional, cell-based
Details: not given
Summary of the method: as §1

SMILES | EC50
CCCCCc1ccc(OP(=O)(NC(C)C(=O)OC)OCC2OC(n3cc(C)c(=O)[nH]c3=O)CC2N=[N+]=[N-])cc1 (centres undefined) | 60 nM
COC(=O)C(Cc1ccccc1)NP(=O)(OCC1OC(n2cc(C)c(=O)[nH]c2=O)CC1N=[N+]=[N-])Oc1ccccc1 (centres undefined) | 160 nM
CCc1ccc(OP(=O)(NC(C)C(=O)OC)OCC2OC(n3cc(C)c(=O)[nH]c3=O)CC2N=[N+]=[N-])cc1 (centres undefined) | 60 nM
COC(=O)C(C)NP(=O)(OCC1OC(n2cc(C)c(=O)[nH]c2=O)CC1N=[N+]=[N-])Oc1ccc(OC)cc1 (centres undefined) | 65 nM
COC(=O)[C@H](C)NP(=O)(OC[C@H]1O[C@@H](n2cc(C)c(=O)[nH]c2=O)C[C@@H]1N=[N+]=[N-])Oc1ccccc1 (some centres undefined) | 70 nM
COC(=O)C(NP(=O)(OCC1OC(n2cc(C)c(=O)[nH]c2=O)CC1N=[N+]=[N-])Oc1ccccc1)C(C)C (centres undefined) | 210 nM

Tested on: CCRF-CEM
Test: cytotoxic activity in CEM/0 cell line
Assay type: functional
Details: Homo sapiens
Summary of the method: (§2)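 Mock-infected MT-4 or CEM cell cultures incubated with compound dilutions in the same format as the antiviral assay. CC50 is the concentration reducing viable cell number (MT-4, trypan blue, day 5) […] by 50%. Mean of two to four independent experiments.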

SMILES | CC50
CCCCCc1ccc(OP(=O)(NC(C)C(=O)OC)OCC2OC(n3cc(C)c(=O)[nH]c3=O)CC2N=[N+]=[N-])cc1 (centres undefined) | 9000 nM
COC(=O)C(Cc1ccccc1)NP(=O)(OCC1OC(n2cc(C)c(=O)[nH]c2=O)CC1N=[N+]=[N-])Oc1ccccc1 (centres undefined) | 161000 nM
CCc1ccc(OP(=O)(NC(C)C(=O)OC)OCC2OC(n3cc(C)c(=O)[nH]c3=O)CC2N=[N+]=[N-])cc1 (centres undefined) | 31700 nM
COC(=O)C(C)NP(=O)(OCC1OC(n2cc(C)c(=O)[nH]c2=O)CC1N=[N+]=[N-])Oc1ccc(OC)cc1 (centres undefined) | 42600 nM
COC(=O)[C@H](C)NP(=O)(OC[C@H]1O[C@@H](n2cc(C)c(=O)[nH]c2=O)C[C@@H]1N=[N+]=[N-])Oc1ccccc1 (some centres undefined) | 172000 nM
COC(=O)C(NP(=O)(OCC1OC(n2cc(C)c(=O)[nH]c2=O)CC1N=[N+]=[N-])Oc1ccccc1)C(C)C (centres undefined) | 123000 nM

Tested on: MT4
Test: Anti HIV-2 activity in human lymphocyte MT-4 cell line
Assay type: functional, cell-based
Details: not given
Summary of the method: as §1

SMILES | EC50
CCCCCc1ccc(OP(=O)(NC(C)C(=O)OC)OCC2OC(n3cc(C)c(=O)[nH]c3=O)CC2N=[N+]=[N-])cc1 (centres undefined) | 74 nM
COC(=O)C(Cc1ccccc1)NP(=O)(OCC1OC(n2cc(C)c(=O)[nH]c2=O)CC1N=[N+]=[N-])Oc1ccccc1 (centres undefined) | 110 nM
CCc1ccc(OP(=O)(NC(C)C(=O)OC)OCC2OC(n3cc(C)c(=O)[nH]c3=O)CC2N=[N+]=[N-])cc1 (centres undefined) | 70 nM
COC(=O)C(C)NP(=O)(OCC1OC(n2cc(C)c(=O)[nH]c2=O)CC1N=[N+]=[N-])Oc1ccc(OC)cc1 (centres undefined) | 69 nM
COC(=O)[C@H](C)NP(=O)(OC[C@H]1O[C@@H](n2cc(C)c(=O)[nH]c2=O)C[C@@H]1N=[N+]=[N-])Oc1ccccc1 (some centres undefined) | 7 nM
COC(=O)C(NP(=O)(OCC1OC(n2cc(C)c(=O)[nH]c2=O)CC1N=[N+]=[N-])Oc1ccccc1)C(C)C (centres undefined) | 87 nM

Tested on: MT4
Test: cytotoxic activity in MT-4 cell line
Assay type: functional
Details: Homo sapiens
Summary of the method: as §2

SMILES | CC50
CCCCCc1ccc(OP(=O)(NC(C)C(=O)OC)OCC2OC(n3cc(C)c(=O)[nH]c3=O)CC2N=[N+]=[N-])cc1 (centres undefined) | 7000 nM
COC(=O)C(Cc1ccccc1)NP(=O)(OCC1OC(n2cc(C)c(=O)[nH]c2=O)CC1N=[N+]=[N-])Oc1ccccc1 (centres undefined) | 208000 nM
CCc1ccc(OP(=O)(NC(C)C(=O)OC)OCC2OC(n3cc(C)c(=O)[nH]c3=O)CC2N=[N+]=[N-])cc1 (centres undefined) | 11000 nM
COC(=O)C(C)NP(=O)(OCC1OC(n2cc(C)c(=O)[nH]c2=O)CC1N=[N+]=[N-])Oc1ccc(OC)cc1 (centres undefined) | 182000 nM
COC(=O)[C@H](C)NP(=O)(OC[C@H]1O[C@@H](n2cc(C)c(=O)[nH]c2=O)C[C@@H]1N=[N+]=[N-])Oc1ccccc1 (some centres undefined) | > 50000 nM
COC(=O)C(NP(=O)(OCC1OC(n2cc(C)c(=O)[nH]c2=O)CC1N=[N+]=[N-])Oc1ccccc1)C(C)C (centres undefined) | 205000 nM

Tested on: MT4
Test: Anti HIV-1 activity in human lymphocyte MT-4 cell line
Assay type: functional, cell-based
Details: not given
Summary of the method: as §1

SMILES | EC50
CCCCCc1ccc(OP(=O)(NC(C)C(=O)OC)OCC2OC(n3cc(C)c(=O)[nH]c3=O)CC2N=[N+]=[N-])cc1 (centres undefined) | 103 nM
COC(=O)C(Cc1ccccc1)NP(=O)(OCC1OC(n2cc(C)c(=O)[nH]c2=O)CC1N=[N+]=[N-])Oc1ccccc1 (centres undefined) | 80 nM
CCc1ccc(OP(=O)(NC(C)C(=O)OC)OCC2OC(n3cc(C)c(=O)[nH]c3=O)CC2N=[N+]=[N-])cc1 (centres undefined) | 68 nM
COC(=O)C(C)NP(=O)(OCC1OC(n2cc(C)c(=O)[nH]c2=O)CC1N=[N+]=[N-])Oc1ccc(OC)cc1 (centres undefined) | 71 nM
COC(=O)[C@H](C)NP(=O)(OC[C@H]1O[C@@H](n2cc(C)c(=O)[nH]c2=O)C[C@@H]1N=[N+]=[N-])Oc1ccccc1 (some centres undefined) | 6 nM
COC(=O)C(NP(=O)(OCC1OC(n2cc(C)c(=O)[nH]c2=O)CC1N=[N+]=[N-])Oc1ccccc1)C(C)C (centres undefined) | 99 nM

Tested on: not listed separately
Test: EC50 of HIV-2 in CEM/TK versus EC50 of HIV-2 in CEM/0
Assay type: functional
Details: not given
Summary of the method: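 Ratio of the HIV-2 EC50 in thymidine kinase-deficient CEM/TK⁻ cells to the HIV-2 EC50 in CEM/O cells. Both values come from the cytopathicity-protection assay.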

SMILES | Ratio
CCCCCc1ccc(OP(=O)(NC(C)C(=O)OC)OCC2OC(n3cc(C)c(=O)[nH]c3=O)CC2N=[N+]=[N-])cc1 (centres undefined) | 133
COC(=O)C(Cc1ccccc1)NP(=O)(OCC1OC(n2cc(C)c(=O)[nH]c2=O)CC1N=[N+]=[N-])Oc1ccccc1 (centres undefined) | 62
CCc1ccc(OP(=O)(NC(C)C(=O)OC)OCC2OC(n3cc(C)c(=O)[nH]c3=O)CC2N=[N+]=[N-])cc1 (centres undefined) | 145
COC(=O)C(C)NP(=O)(OCC1OC(n2cc(C)c(=O)[nH]c2=O)CC1N=[N+]=[N-])Oc1ccc(OC)cc1 (centres undefined) | 138
COC(=O)[C@H](C)NP(=O)(OC[C@H]1O[C@@H](n2cc(C)c(=O)[nH]c2=O)C[C@@H]1N=[N+]=[N-])Oc1ccccc1 (some centres undefined) | 171
COC(=O)C(NP(=O)(OCC1OC(n2cc(C)c(=O)[nH]c2=O)CC1N=[N+]=[N-])Oc1ccccc1)C(C)C (centres undefined) | 62

Tested on: not listed separately
Test: Selective index is the ratio of cytotoxic concentration to effective concentration against MT-4 cell line
Assay type: functional, MT4
Details: not given
Summary of the method: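 Selectivity index for HIV-2 in MT-4 cells is the CC50 (mock-infected cultures, trypan blue viable count at day 5) divided by the EC50 (protection of infected cultures from HIV-2 cytopathicity).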

SMILES | Selectivity index
CCCCCc1ccc(OP(=O)(NC(C)C(=O)OC)OCC2OC(n3cc(C)c(=O)[nH]c3=O)CC2N=[N+]=[N-])cc1 (centres undefined) | 99
COC(=O)C(Cc1ccccc1)NP(=O)(OCC1OC(n2cc(C)c(=O)[nH]c2=O)CC1N=[N+]=[N-])Oc1ccccc1 (centres undefined) | 2356
CCc1ccc(OP(=O)(NC(C)C(=O)OC)OCC2OC(n3cc(C)c(=O)[nH]c3=O)CC2N=[N+]=[N-])cc1 (centres undefined) | 153
COC(=O)C(C)NP(=O)(OCC1OC(n2cc(C)c(=O)[nH]c2=O)CC1N=[N+]=[N-])Oc1ccc(OC)cc1 (centres undefined) | 2638
COC(=O)[C@H](C)NP(=O)(OC[C@H]1O[C@@H](n2cc(C)c(=O)[nH]c2=O)C[C@@H]1N=[N+]=[N-])Oc1ccccc1 (some centres undefined) | >5555
COC(=O)C(NP(=O)(OCC1OC(n2cc(C)c(=O)[nH]c2=O)CC1N=[N+]=[N-])Oc1ccccc1)C(C)C (centres undefined) | 1891
